From the array DNA melting data of Ke et al. (doi:10.1101/2024.01.08.574731)

What was measured:
[1] = folding enthalpy; higher = less favourable; fluorescence melt of hairpins on a sequencing array, two-state fit; settings: sodium 0.088 M
Summary of the method: (§1)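 Folding enthalpy and melting temperature come from bootstrapped two-state fits to Cy3 fluorescence of library hairpins carrying annealed Cy3 and quencher oligos on a sequenced MiSeq flow cell. Imaging was done in 50 mM Na-HEPES pH 8.0, 25 mM NaCl, stepping by 2.5 °C up to 60 °C, and signals were normalised to pre-quench Cy3 and to control constructs. Results of four replicates were combined by inverse variance, and fitted temperatures were raised by 9.35 °C to match UV melts.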

[2] = melting temperature; fluorescence melt of hairpins on a sequencing array, two-state fit, raised by 9.35 °C to match UV melts; settings: sodium 0.088 M
Summary of the method: as §1

Sequence | folding enthalpy [1] [kcal/mol] | Tm [2] [°C]
GATCAGGCCCCTGATC ((((((....)))))) | -46.1 | 53.1
GATCAGGCGCCTGATC ((((((....)))))) | -52.1 | 60.8
GATCAGGCGTCTGATC ((((((....)))))) | -39.3 | 51
GATCAGGCTACTGATC ((((((....)))))) | -43.8 | 57.4
GATCAGGGAAACCCGATC ((((.((....)).)))) | -26.1 | 43
GATCAGGGAAACCTGATC (((((((....))))))) | -41.8 | 59
GATCAGGTCCTGATC ((((((...)))))) | -35.2 | 51.9
GATCAGGTCGCTGATC ((((((....)))))) | -43 | 53.3
GATCAGGTGACTGATC ((((((....)))))) | -46.4 | 54.9
GATCAGGTGGCTGATC ((((((....)))))) | -31.6 | 50.5
GATCAGTACACTGATC ((((((....)))))) | -36.4 | 54.7
GATCAGTACCCTGATC ((((((....)))))) | -35.6 | 49.4
GATCAGTACCTGATC ((((((...)))))) | -44.9 | 48.9
GATCAGTATACTGATC ((((((....)))))) | -45 | 54.3
GATCAGTCATCTGATC ((((((....)))))) | -35.4 | 51.1
GATCAGTCCCTGATC ((((((...)))))) | -46.5 | 50.3
GATCAGTCCTCTGATC ((((((....)))))) | -39.7 | 51.1
GATCAGTCGGCTGATC ((((((....)))))) | -46.8 | 51.5
GATCAGTCTACTGATC ((((((....)))))) | -49.8 | 54.2
GATCAGTGCGCTGATC ((((((....)))))) | -44.1 | 56.6
GATCAGTGTGCTGATC ((((((....)))))) | -52.8 | 56.6
GATCAGTTATCTGATC ((((((....)))))) | -34.2 | 52.1
GATCAGTTCTCTGATC ((((((....)))))) | -42.1 | 52.1
GATCAGTTGACTGATC ((((((....)))))) | -37.3 | 53.5

Sequence | folding enthalpy [1] [kcal/mol] | Tm [2] [°C]
GATCAGTTGCTGATC ((((((...)))))) | -34.1 | 48.8
GATCATAAGCATGATC ((((((....)))))) | -31.5 | 46.5
GATCATAAGTATGATC ((((((....)))))) | -33.6 | 47.7
GATCATACGGATGATC ((((((....)))))) | -39.6 | 47.1
GATCATAGTATGATC ((((((...)))))) | -35.6 | 47.2
GATCATAGTGATGATC ((((((....)))))) | -36.5 | 47.3
GATCATAGTTATGATC ((((((....)))))) | -40 | 48.2
GATCATATATATGATC ((((((....)))))) | -42 | 48.8
GATCATATCCATGATC ((((((....)))))) | -35.8 | 47.4
GATCATATGGATGATC ((((((....)))))) | -28.1 | 46.1
GATCATATGTATGATC ((((((....)))))) | -41.6 | 48.6
GATCATCACAATGATC ((((((....)))))) | -44.1 | 47.7
GATCATCACATGATC ((((((...)))))) | -36.7 | 49.1
GATCATCAGATGATC ((((((...)))))) | -35.1 | 44.5
GATCATCAGCATGATC ((((((....)))))) | -22.3 | 45
GATCATCAGGATGATC ((((((....)))))) | -36 | 50.6
GATCATCCACATGATC ((((((....)))))) | -34.7 | 46.4
GATCATCCCTATGATC ((((((....)))))) | -37.4 | 47.5
GATCATCCGCATGATC ((((((....)))))) | -35.9 | 47.8
GATCATCCTCATGATC ((((((....)))))) | -33.4 | 45.7
GATCATCCTTATGATC ((((((....)))))) | -37 | 46.3
GATCATCGCATGATC ((((((...)))))) | -31.4 | 49.6
GATCATCTGAATGATC ((((((....)))))) | -33.6 | 46.3
GATCATCTGTATGATC ((((((....)))))) | -36.2 | 47.1

Sequence | folding enthalpy [1] [kcal/mol] | Tm [2] [°C]
GATCATGAGATGATC ((((((...)))))) | -32.5 | 43.4
GATCATGAGGATGATC ((((((....)))))) | -38.4 | 43.7
GATCATGATATGATC ((((((...)))))) | -31.3 | 48.4
GATCATGATTATGATC ((((((....)))))) | -29.5 | 47.5
GATCATGCAAATGATC ((((((....)))))) | -39.7 | 55.4
GATCATGCAGATGATC ((((((....)))))) | -39.3 | 51.4
GATCATGCCGATGATC ((((((....)))))) | -40.8 | 49.5
GATCATGCGAATGATC ((((((....)))))) | -46.8 | 53.8
GATCATGCGTATGATC ((((((....)))))) | -39 | 48.3
GATCATGCTCATGATC ((((((....)))))) | -44.1 | 51.3
GATCATGGAAACATGGTC ((.((((....)))).)) | -25.8 | 46.6
GATCATGGCCATGATC ((((((....)))))) | -49.5 | 56.3
GATCATGGTGATGATC ((((((....)))))) | -39.4 | 49
GATCATGGTTATGATC ((((((....)))))) | -40.7 | 48.3
GATCATGTAAATGATC ((((((....)))))) | -38.9 | 56.6
GATCATGTATATGATC ((((((....)))))) | -41.7 | 55.3
GATCATGTCGATGATC ((((((....)))))) | -37.1 | 51
GATCATGTCTATGATC ((((((....)))))) | -38.9 | 53.1
GATCATTAAATGATC ((((((...)))))) | -28.6 | 44
GATCATTAACATGATC ((((((....)))))) | -28.6 | 44.7
GATCATTACTATGATC ((((((....)))))) | -41.7 | 48.6
GATCATTCCCATGATC ((((((....)))))) | -42.6 | 46.8
GATCATTCCGATGATC ((((((....)))))) | -41.3 | 49.1
GATCATTCGAATGATC ((((((....)))))) | -46.8 | 50.5

Sequence | folding enthalpy [1] [kcal/mol] | Tm [2] [°C]
GATCATTCTCATGATC ((((((....)))))) | -32.8 | 47.1
GATCATTGACATGATC ((((((....)))))) | -24.1 | 43.6
GATCATTGCGATGATC ((((((....)))))) | -38.8 | 51.8
GATCATTTAATGATC ((((((...)))))) | -27.6 | 48
GATCATTTAGATGATC ((((((....)))))) | -37.4 | 47.6
GATCATTTCTATGATC ((((((....)))))) | -41.4 | 48.6
GATCATTTGAATGATC ((((((....)))))) | -35.4 | 48.2
GATCATTTGTATGATC ((((((....)))))) | -36 | 47.4
GATCATTTTGATGATC ((((((....)))))) | -51.2 | 49.5
GATCATTTTTATGATC ((((((....)))))) | -40 | 49.1
GATCCAAACTTGGATC ((((((....)))))) | -39.4 | 53.1
GATCCAAATATGGATC ((((((....)))))) | -34.1 | 49.4
GATCCAACAGTGGATC ((((((....)))))) | -32.1 | 47.1
GATCCAACGTTGGATC ((((((....)))))) | -58.1 | 55.6
GATCCAAGCATGGATC ((((((....)))))) | -41.2 | 51.8
GATCCAAGGTGGATC ((((((...)))))) | -32.6 | 51.1
GATCCAAGTTGGATC ((((((...)))))) | -35.7 | 49.1
GATCCAATACTGGATC ((((((....)))))) | -40 | 48.6
GATCCAATATTGGATC ((((((....)))))) | -41.7 | 52.2
GATCCAATGTTGGATC ((((((....)))))) | -35 | 52.6
GATCCACAAATGGATC ((((((....)))))) | -32.9 | 47.5
GATCCACAACTGGATC ((((((....)))))) | -34.5 | 47
GATCCACAGATGGATC ((((((....)))))) | -38.6 | 49
GATCCACATATGGATC ((((((....)))))) | -41.2 | 50.6
